From ChEMBL document CHEMBL3865785, “Dopaminergic isoquinolines with hexahydrocyclopenta[ij]-isoquinolines as D2-like selective ligands” (Eur J Med Chem, 2016)

Experiments:
[1] = Displacement of [3H]SCH23390 from D1-like dopaminergic receptor (unknown origin) in striatal membrane measured after 1 hr by liquid scintillation counting method; type: cell membranes, Homo sapiens, Striatum
In short: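 Striatal membranes homogenized in 50 mM Tris-HCl pH 7.4, centrifuged twice at 20000 g. Resuspended in Tris with 5 mM MgSO4, 0.5 mM EDTA, 0.02% ascorbic acid. 100 µg protein incubated 1 h at 25 °C with 0.25 nM (final) [3H]SCH 23390 plus drug. Nonspecific binding defined with 30 μM SK&F 38393. GF/B filtration, scintillation counting. Mean ± SEM, n = 3.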

[2] = Induction of apoptosis in human neutrophils assessed as necrotic cells at 30 uM measured after 24 hrs by Annexin-V-FITC/propidium iodide staining-based flow cytometric analysis (reference value: 5.33%); type: cell-based; details: neutrophil
[3] = Displacement of [3H]raclopride from D2-like dopaminergic receptor (unknown origin) in striatal membrane measured after 1 hr by liquid scintillation counting method; type: cell membranes, Homo sapiens, Striatum
In short: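 Striatal membranes washed by four 20000 g centrifugations. Resuspended in Tris buffer with 120 mM NaCl, 5 mM KCl, 1 mM CaCl2, 1 mM MgCl2, 0.1% ascorbic acid. 200 µg protein incubated 1 h at 25 °C with 0.5 nM (final) [3H]raclopride plus drug. Nonspecific binding defined with 50 µM apomorphine. Filtration, scintillation counting. Mean ± SEM, n = 3.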

[4] = Induction of apoptosis in human neutrophils assessed as early apoptotic cells at 30 uM measured after 24 hrs by Annexin-V-FITC/propidium iodide staining-based flow cytometric analysis (reference value: 1.1%); type: cell-based; details: neutrophil
[5] = Induction of apoptosis in HUVEC at 30 uM measured after 24 hrs by Annexin-V-FITC/propidium iodide staining-based flow cytometric analysis; type: cell-based; details: human
Homo sapiens = species on record: Homo sapiens; test: Selectivity ratio of Ki for D1-like dopaminergic receptor (unknown origin) in striatal membranes to Ki for D2-like dopaminergic receptor (unknown origin) in striatal membranes; type: cell membranes
[6] = Cytotoxicity against HUVEC assessed as reduction in cell viability at 30 uM measured after 24 hrs by MTT assay relative to control; type: toxicity, cell-based; details: human
In short: (§1)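 Neutrophils isolated from healthy-donor buffy coats by Ficoll-Hypaque gradient; HUVEC from collagenase isolation, passage ≤1. Cells at 10^5 per 100 µL supplemented RPMI, incubated 24 h at 37 °C with or without compound (30 μM). MTT added (solution made at 2 mg/mL in PBS), further 3 h at 37 °C; colorimetric readout vs vehicle. Mean ± SEM, n = 3 independent experiments.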

[7] = Induction of apoptosis in human neutrophils assessed as viable cells at 30 uM measured after 24 hrs by Annexin-V-FITC/propidium iodide staining-based flow cytometric analysis (reference value: 93.52%); type: cell-based, Neutrophil; details: read-out: Activity
[8] = Induction of apoptosis in human neutrophils assessed as late apoptotic cells at 30 uM measured after 24 hrs by Annexin-V-FITC/propidium iodide staining-based flow cytometric analysis (reference value: 0.06%); type: cell-based; details: neutrophil
[9] = Cytotoxicity against human neutrophils assessed as reduction in cell viability at 30 uM measured after 24 hrs by MTT assay relative to control; type: toxicity, cell-based; details: neutrophil; in short: as §1

SMILES	Ki [1] [µM]	pKi [1]	Ki [3] [µM]	pKi [3]	Ratio Ki (Homo sapiens)	Activity [2] [%]	Activity [4] [%]	Activity [5]	Activity [6]	viability at 24 h, 30 µM [7] [%]	Activity [8] [%]	Activity [9]
Oc1cc2c3c(c1O)C(c1ccccc1)CC3NCC2 (centres undefined)	–	–	–	–	–	4.53	0.08	Non-Toxic	Non-Toxic	95.3	0.05	Non-Toxic
C=CCN1CCc2cc(OC)c(OC)cc2C1/C=C/C (centres undefined)	37.6	4.432	13.8	4.86	2.72	–	–	–	–	–	–	–
C/C=C/C1NCCc2cc(OC)c(OC)cc21 (centres undefined)	45.6	4.347	8.86	5.059	5.15	–	–	–	–	–	–	–
C/C=C/C1NCCc2cc(O)c(O)cc21 (centres undefined)	57.7	4.246	0.458	6.352	126	–	–	–	–	–	–	–
C/C=C/C1c2cc(OC)c(OC)cc2CCN1C (centres undefined)	18.3	4.74	14.7	4.833	1.24	–	–	–	–	–	–	–
C=CCN1CCc2cc(O)c(O)c3c2C1CC3c1ccccc1 (centres undefined)	–	–	–	–	–	3.03	6.86	Non-Toxic	Non-Toxic	89.9	0.33	Toxic
Oc1cc2c(cc1O)C(/C=C/c1ccccc1)NCC2 (centres undefined)	9.57	5.048	1.42	5.869	6.73	–	–	–	–	–	–	–
CN1CCc2cc(O)c(O)c3c2C1CC3c1ccccc1 (centres undefined)	–	–	–	–	–	5.05	0.15	Non-Toxic	Non-Toxic	94.7	3.06	Non-Toxic

Continued, in another order:

Ki [1] [µM]	pKi [1]	Ki [3] [µM]	pKi [3]	Ratio Ki (Homo sapiens)	SMILES	Activity [2] [%]	Activity [4] [%]	Activity [5]	Activity [6]	viability at 24 h, 30 µM [7] [%]	Activity [8] [%]	Activity [9]
1.71	5.766	0.018	7.749	95.2	C=CCN1CCc2cc(O)c(O)cc2C1/C=C/C (centres undefined)	0.1	0.28	Non-Toxic	Non-Toxic	93.5	0.11	Non-Toxic
3.19	5.498	0.057	7.264	55.9	CN1CCc2cc(O)c(O)cc2C1/C=C/c1ccccc1 (centres undefined)	6.94	3.24	Non-Toxic	Non-Toxic	89.7	0.12	Non-Toxic
7.68	5.133	1.17	5.942	6.58	C=CCN1CCc2cc(OC)c(OC)cc2C1/C=C/c1ccccc1 (centres undefined)	–	–	–	–	–	–	–
0.55	6.26	0.56	6.837	0.98	NCCc1ccc(O)c(O)c1 [DOPAMINE]	–	–	–	–	–	–	–
1.29	5.897	0.072	7.181	17.9	C/C=C/C1c2cc(O)c(O)cc2CCN1C (centres undefined)	2.43	3.95	Non-Toxic	Non-Toxic	93.3	0.3	Non-Toxic
6.2	5.251	0.436	6.376	14.2	COc1cc2c(cc1OC)C(/C=C/c1ccccc1)N(C)CC2 (centres undefined)	–	–	–	–	–	–	–
4.56	5.36	6.18	5.244	0.74	COc1cc2c(cc1OC)C(/C=C/c1ccccc1)NCC2 (centres undefined)	–	–	–	–	–	–	–
6.04	5.267	0.041	7.408	147	C=CCN1CCc2cc(O)c(O)cc2C1/C=C/c1ccccc1 (centres undefined)	6.11	0.15	Non-Toxic	Non-Toxic	93.6	0.16	Non-Toxic
